High-throughput results from PubChem BioAssay.
M18AAP inhibitor = blocks P. falciparum M18 aspartyl aminopeptidase. recombinant PfM18AAP, H-Glu-NHMec fluorogenic cleavage. inhibition, % at 7.35 µM. 290,000 tested, 1.2% active;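 active = inhibition above the campaign mean inhibition over all tested compounds plus 3 SD, cut at about 28% in these data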;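 also: 0% = plate median of test compound wells and 100% = 2 mM ZnCl2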
zVAD death inh = L929 zVAD cell death inhibition | L929 zVAD necroptosis rescue, ATP luminescence, 24 h; with zVAD 60 µM | viability rescue, % at 10 µM | 220,000 tested, 0.38% active;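 active = activation, scaled between plate controls, above about 75%, limit read from the data; inactive = activation under that limit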;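 also: 0% = zVAD with DMSO and 100% = DMSO alone without zVAD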
TbHK1 inh = blocks Trypanosoma brucei hexokinase 1 activity. inhibition, % at 10 µM. 220,000 tested, 0.11% active. recombinant TbHK1, G6PDH-coupled NADH A340. AID 1430;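 active = inhibition of 50% or more in the single-dose primary screen; inactive = inhibition below 50%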
TNF necrop inh = TNF-alpha cell death inhibition in Jurkat FADD-/- cells; Jurkat FADD-/- TNF necroptosis rescue, ATP luminescence, 24 h; 0 = TNF only, 100 = no-TNF cells; activation (protection from cell death), % at 10 µM; 220,000 tested, 0.068% active; AID 463075;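 active = activation, meaning protection from cell death, of at least 50% relative to plate controls; inactive = activation below 50%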;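 also: necroptosis triggered by 40 ng/mL TNF-alpha added together with compound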
RBBP9 inh = human RBBP9 hydrolase inhibition; recombinant RBBP9, FP-Rh probe fluorescence polarization; 220,000 tested, 0.2% active; AID 1515; inhibition, % at 7.94 µM;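 active = inhibition above the campaign mean of all tested compounds plus 3 SD, cut at about 14% in these data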;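 also: plate controls were DMSO wells with RBBP9 for no effect and wells lacking RBBP9 protein for full effect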
Target sequence (O75884 whole entry, looked up): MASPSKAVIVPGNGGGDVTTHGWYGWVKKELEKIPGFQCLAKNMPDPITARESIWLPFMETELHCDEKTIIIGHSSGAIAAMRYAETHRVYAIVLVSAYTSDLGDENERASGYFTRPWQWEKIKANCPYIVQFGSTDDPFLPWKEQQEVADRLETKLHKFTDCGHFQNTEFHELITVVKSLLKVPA
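Test system: recombinant human RBBP9; Timing: 30 min then 45 min, 25 °C; Detection: fluorescence polarization; Control set: RBBP9 with DMSO as uninhibited control, no-protein wells as full inhibition; Compound dosing: one concentration, 7.94 µM nominal, 0.794% DMSO; Probe or stimulus: FP-Rh activity-based probe, 375 nM before mixing.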
Lipid droplet = hepatic lipid droplet formation modulation. AML12 mouse hepatocytes, oleate lipid droplets, BODIPY imaging. inhibition, % at 6.5 µM. 240,000 tested, 0.4% active. AID 1656;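 active = lipid droplet intensity inhibited by at least 50%, with more than 500 cells counted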
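Test system: AML12 mouse liver cells; schedule: overnight exposure; technique: high-content imaging of BODIPY-stained droplets and DAPI nuclei; read-out: % inhibition of corrected integrated BODIPY droplet signal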
G6PDH ctr = inhibits Leuconostoc G6PDH, counter-screen for TbHK1 inhibitors; shares compounds with TbHK1 inh; AID 2516; inhibition, % at 10 µM; purified G6PDH, NADH absorbance, 1 h; 210 tested, 7% active;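 active = at least 50% inhibition in the glucose-6-phosphate dehydrogenase coupled counterscreen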
TbHK1 rescreen = confirmation of Trypanosoma brucei hexokinase 1 inhibitors; 210 tested, 10% active; inhibition, % at 10 µM; recombinant TbHK1, G6PDH-coupled NADH A340 absorbance; shares compounds with TbHK1 inh; AID 2560;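 active = inhibition of at least 50% in both of the two screening runs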;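 also: 0% and 100% set by the maximum and minimum signal control wells on each plate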
The depositor's hits bear a star; x = no result shown. A selection: hits, their analogues and other compounds. The true share with any hit is near 2%.

SMILES	M18AAP inhibitor	zVAD death inh	TbHK1 inh	TNF necrop inh	RBBP9 inh	Lipid droplet	G6PDH ctr	TbHK1 rescreen
CN(C)c1ccc2nc3ccc(=[N+](C)C)cc-3sc2c1	22	3	75*	-15	7	16	128*	77*
O=C(CSc1n[nH]c(-c2ccccc2O)n1)N1CCCc2ccccc21	2	0	64*	-6	-6	x	-4	-1
COc1ccc(N/C=C(\C=C\C#N)S(=O)(=O)c2ccccc2)cc1	4	x	x	x	x	-1	x	x
OC(COCc1ccccc1)CN1CCCC1 (stereo unspecified)	-7	0	60*	2	-3	x	-4	-7
CC(NC(=O)CNC(=O)OCc1ccccc1)C(=O)N1CC(O)CC1C(=O)OCc1ccccc1 (stereo unspecified)	-3	0	51*	-8	9	13	-10	-1
Cn1c(CCc2nc3ccccc3[nH]2)nnc1SCC#N	-12	0	8	0	-10	4	x	x
C=CCn1c(SCC(=O)NCC(=O)OCC)nnc1-c1ccccn1	-1	0	50*	0	-3	x	3	1
CCCCCOC(=O)NCC(O)c1ccccc1 (stereo unspecified)	-7	0	53*	2	9	x	-2	3
Fc1cccc(NC(=S)NCc2ccccn2)c1	5	0	52*	0	-4	-2	4	1
Cc1ccccc1NC(=O)NC1(C(=O)N2CCC(C(N)=O)CC2)CCCCC1	1	x	x	x	x	8	x	x
CCOC(=O)Cc1csc(-n2sc3ccccc3c2=O)n1	8	0	66*	-5	-14	19	-22	69*
NC(=S)c1cc2ccc(O)cc2oc1=O	10	0	85*	-5	-4	x	109*	80*
COc1cccc(CNC(=O)c2ccc3nc[nH]c3c2)c1	3	0	67*	0	-11	x	0	-1
OCC1N=C(c2ccccn2)OC1c1ccccc1 (stereo unspecified)	-1	0	56*	0	3	x	0	0
CCNC(=O)NC(=O)CSc1ccc(NC(C)=O)cc1	-1	0	74*	2	-3	x	-7	0
O=C(Nc1ccncc1)Nc1cccc(C(F)(F)F)c1	4	x	x	x	x	3	x	x
COC(=O)c1ccc(Cn2cc(/C=C\[N+](=O)[O-])c3ccccc32)o1	-5	x	x	x	x	-26	x	x
CCOC(=O)CNC(=O)CSc1nnc(-c2ccco2)n1N	0	1	51*	1	-3	x	1	8
CCCOc1ccc(C(CC(=O)O)NC(=O)C23CC4CC(CC(C4)C2)C3)cc1 (stereo unspecified)	-2	1	60*	0	-9	-2	-30	2
CCOC(=O)COc1cc(-n2c(=S)[nH]c3cc(OC)c(OC)cc3c2=O)c(Cl)cc1Cl	4	2	-12	-1	-10	-3	x	x
COc1ccc(-c2cc3ccccc3s2)cc1[C@H]1[C@H]2C=CC[C@@H](C)[C@@H]2C(=O)N1Cc1ccccc1	x	0	-5	0	x	16	x	x
O=C1CC(Nc2ccc(N3CCOCC3)cc2)C(=O)N1c1cccc(C(F)(F)F)c1 (stereo unspecified)	10	1	0	0	-6	10	x	x
C#Cc1ccc(C(=O)Nc2ccc(N3CCC(C)CC3)c(C(N)=O)c2)cc1	3	24	-2	3	-3	15	x	x
O=S(=O)(NC1=NCCCCC1)c1ccc(Cl)cc1	-2	2	-2	0	-3	-11	x	x
c1ccc(-c2cnc(-c3ccccc3)nc2)cc1	-1	0	59*	0	-8	0	-32	-23
SMILES	M18AAP inhibitor	zVAD death inh	TbHK1 inh	TNF necrop inh	RBBP9 inh	Lipid droplet	G6PDH ctr	TbHK1 rescreen
CCCCCCCCCCCNC(=O)c1ccoc1C	2	0	55*	-3	4	9	-31	86*
CCOc1ccc(N(CC(=O)NN=C2CCCC2)S(C)(=O)=O)cc1	-15	0	-15	2	-4	0	x	x
CC1=NN(c2ccccc2)C(=O)C1N=Nc1ccccc1 (stereo unspecified)	2	0	-10	-1	-9	38	x	x
O=C(NC1CCSC1=O)C1CCCCC1 (stereo unspecified)	-12	0	-3	0	-3	0	x	x
Cc1cccc(NC(=O)COC(=O)CNC(=O)C2CCCCC2)c1	9	2	-2	0	-1	-44	x	x
CCc1n[nH]c(=S)n1/N=C/c1cc(Br)c(O)c(OC)c1	23	1	-46	2	-7	-20	x	x
CCCCc1ccc(/C=C2/C(=O)ON=C2c2ccccc2)s1	2	1	55*	1	-2	-2	-37	55*
CC(C)c1[nH]nc2c1C(c1cccnc1)C(C#N)=C(N)O2 (stereo unspecified)	0	0	52*	-1	4	x	-11	4
Cc1ccc(Cn2nc(C)c(NC(=O)c3noc4c3CCCCC4)c2C)cc1	1	2	2	-2	3	-1	x	x
COc1cc(CCC(=O)OCC(N)=O)cc(OC)c1OC	5	1	56*	0	2	11	-6	-5
COc1ccc(OC)c(NC(=O)C2CCCN(S(C)(=O)=O)C2)c1 (stereo unspecified)	0	x	x	x	x	16	x	x
O=C(O)CCn1nnc(-c2cccs2)n1	-5	0	54*	0	-8	x	-3	1
CSc1ccccc1C(=O)Nc1ncn[nH]1	5	x	x	x	x	5	x	x
Cc1ccc(N=Nc2ccc(O)c3ncccc23)cc1	0	1	81*	-13	6	-17	-20	0
CCN(CC)c1ccc2cc(-c3nc4ccccc4[nH]3)c(=O)oc2c1	2	29	68*	-2	-2	-6	111*	84*
Cc1n[nH]c(=O)nc1NC(C)c1ccccc1 (stereo unspecified)	-23	0	51*	0	-1	4	-2	2
COc1ccc(CCNc2ccc(N3C(=O)CC(C)C3=O)cc2[N+](=O)[O-])cc1OC (stereo unspecified)	-1	5	-4	-9	-2	0	x	x
COC(=O)C1C(c2ccccc2)C(C(=O)N2CCN(C)CC2)C1c1ccccc1 (stereo unspecified)	-10	0	53*	-1	-3	8	-10	-14
O=C(O)COc1ccccc1C(Nc1ccccn1)c1cc(Cl)c2cccnc2c1O (stereo unspecified)	8	0	76*	0	0	4	-42	28
O=C(CN1CCN(Cc2ccccc2)CC1)N1CCCc2c1c(=O)oc1ccc(O)cc21	-4	0	54*	0	-2	x	8	-26
